Laboratory results: ChEMBL document CHEMBL4651341, “The discovery of a novel series of compounds with single-dose efficacy against juvenile and adult Schistosoma species” (PLoS Negl Trop Dis, 2021)
≈ marks a conversion by molar mass, not a printed value.

Experiments:
Schistosoma mansoni [1] = assay: Concentration required to kill 50% of 21 day old worms 5 days after drug treatment.; format: functional, organism-based; details: Puerto Rican, 120 h
How it was run: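 Juvenile S. mansoni (Puerto Rican strain) were perfused from CD1 mice 3 weeks post-infection and washed. They were cultured 6–8 per well in 200 µL DMEM with 2 mM glutamine, penicillin/streptomycin and 10% FCS at 37 °C, 5% CO2. Viability of individual worms was scored on day 5 after dosing (120 h).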

[2] = Concentration required to kill 50% HepG2 cells as detected by MTT staining; format: toxicity, cell-based; details: homo sapiens, read-out: TC50 (the source's name)
[3] = Mean plasma concentration at 4h in Swiss albino male mice at […] per compound (administered orally in a mixture of 5 compounds to 3 mice) assessed by LCMS/MS.; format: ADME, organism-based; details: mouse, po
[4] = Mean time to peak plasma concentration in Swiss albino male mice at […] per compound (administered orally in a mixture of 5 compounds to 3 mice) assessed by LCMS/MS.; format: ADME, organism-based; details: mouse, po
Schistosoma mansoni [5] = assay: Concentration required to kill 50% of 42 day old worms 5 days after drug treatment.; format: functional, organism-based; details: Puerto Rican, 120 h
How it was run: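 Adult S. mansoni were perfused from CD1 mice 6 weeks post-infection and washed. They were cultured 3 pairs per well in 1 mL DMEM with 2 mM glutamine, penicillin/streptomycin and 10% FCS […] at 37 °C, 5% CO2. Viability of individual worms was scored on day 5 (120 h).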

[6] = Mean oral bioavailability in Swiss albino male mice at […] per compound (administered in a mixture of 5 compounds to 3 mice) assessed by LCMS/MS.; further: dose 2.5 mg/kg; format: ADME, organism-based; details: mouse, in vivo
[7] = Mean AUC inf in Swiss albino male mice at 1 mg/kg per compound (administered iv in a mixture of 5 compounds to 3 mice) assessed by LCMS/MS.; format: ADME, organism-based; details: male, Swiss albino, mouse, in vivo
How it was run: (§1)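 Male Swiss albino mice (~30 g), 3 per experiment, mostly dosed as mixtures of 5 compounds iv via the lateral tail vein. Vehicle: 10% DMSO/90% 50 mM Na2HPO4 with 0.5% Tween-80. Blood sampled at 5, 15, 30 min and 1, 2, 4, 8, 24 h. Plasma stored at −20 °C and quantified by LC-MS after acetonitrile precipitation.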

[8] = Mean observed clearance in Swiss albino male mice at 1 mg/kg per compound (administered iv in a mixture of 5 compounds to 3 mice) assessed by LCMS/MS.; format: ADME, organism-based; details: male, Swiss albino, mouse, in vivo, read-out: Clearance (converted); how it was run: as §1
[9] = Mean volume of distribution at steady state in Swiss albino male mice at 1 mg/kg per compound (administered iv in a mixture of 5 compounds to 3 mice) assessed by LCMS/MS.; format: ADME, organism-based; details: mouse, in vivo, read-out: Volume
How it was run: (§2)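 Male Swiss albino mice (~30 g), 3 per experiment, mostly dosed as mixtures of 5 compounds iv via the lateral tail vein. Vehicle: 10% DMSO/90% 50 mM Na2HPO4 with 0.5% Tween-80. Plasma stored at −20 °C and quantified by LC-MS after acetonitrile precipitation.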

[10] = Mean half-life in Swiss albino male mice at 1 mg/kg per compound (administered iv in a mixture of 5 compounds to 3 mice) assessed by LCMS/MS.; format: ADME, organism-based; details: mouse, in vivo; how it was run: as §2
[11] = Mean plasma concentration at 24h in Swiss albino male mice at […] per compound (administered orally in a mixture of 5 compounds to 3 mice) assessed by LCMS/MS.; format: ADME, organism-based; details: mouse, po
[12] = Percentage of parent compound remaining after incubation for 90 minutes with cyropreserved mouse hepatocytes at a concentration of 1uM compound and […], determined by LCMS; format: ADME, tissue-based, Hepatocyte; details: cryopreserved mouse hepatocytes, read-out: Stability
How it was run: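 Compound was incubated at 1 µM final (2 µM working solution mixed 1:1 with hepatocyte suspension) in supplemented KHB pH 7.4. Conditions: 37 °C, 5% CO2, gentle mixing, duplicates. Reaction quenched with ice-cold acetonitrile containing standard; analysed by LC-MS/MS. % remaining = AUC at t / AUC at T0.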

[13] = Solubility at 25 degC of compound (diluted from DMSO) in PBS at pH 7.4 determined after 24h (1h sonication, 22h shaking, 1h sonication) by LCMS/MS; format: physicochemical
[14] = Partition coefficient of compound between n-octanol and PBS (pH7.4); format: physicochemical; details: octanol/water, pH 7.4
How it was run: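 Shake-flask method using octanol and PBS pH 7.4, each pre-saturated with the other. Compound was shaken 2 h at 850 rpm, 25 °C, then the phases were separated by centrifugation and both layers diluted and analysed by LC-MS/MS. LogD = log(octanol AUC × relative dilution / buffer AUC).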

[15] = male, Swiss albino, read-out: Bioavailability

| Compound | EC50 (Schistosoma mansoni [1]) [nM] | EC50 (Schistosoma mansoni [5]) [nM] | also measured |
| --- | --- | --- | --- |
| CS(=O)(=O)c1ccc(-c2cnc3ccc(-c4cccc(S(C)(=O)=O)c4)nn23)cc1 | 24900 | – | CC50 [2]: 11900 nM |
| COc1ccc(-c2cnc3cnc(-c4ccc(C(C)C)cc4)cn23)cc1 | > 25000 | – | – |
| OCCn1cc(-c2cn3c(-c4ccc(O)cc4)cnc3cn2)cn1 | > 25000 | – | – |
| CC(C)c1nn2cnc(-c3ccc(F)c(C(F)(F)F)c3)cc2c1-c1ccc2[nH]ncc2c1F | – | – | concentration at 4 h [3]: 332 ng/mL; Tmax [4]: 120 min |
| CC(C)Oc1cccc(-c2cn3c(-c4ccc5[nH]ncc5c4F)c(C(F)(F)F)nc3cn2)c1 | 26.4 | 17.3 | CC50 [2]: 13200 nM |
| Fc1ccc(-c2cn3c(-c4ccc5[nH]ncc5c4F)c(C4CC4)nc3cn2)cc1C(F)(F)C(F)(F)F | 36.8 | 23.2 | – |
| Oc1ccc(-c2cnc3cnc(-c4cnn(C5CCCC5)c4)cn23)cc1 | > 25000 | – | – |
| Oc1ccc(-c2cnc3cnc(C4=COCCC4)cn23)cc1 | > 25000 | – | bioavailability [6, 15]: 0.01%; AUC(0-inf) [7]: 52.2 ng·h/mL; clearance [8]: 177 mL/min/kg; Tmax [4]: 0.6 min |
| Cc1nc2cnc(-c3ccc(F)c(S(F)(F)(F)(F)F)c3)cn2c1-c1ccc2[nH]ncc2c1F | 77 | 26.2 | – |
| Oc1ccc(-c2cnc3cnc(-c4cccc(-c5ccn[nH]5)c4)cn23)cc1 | > 25000 | – | – |
| CC(C)c1cccc(-c2cn3c(-c4ccc(OC(F)(F)F)cc4)cnc3cn2)c1 | > 25000 | – | – |
| Cn1ncc2c(-c3cn4c(-c5ccc(O)cc5)cnc4cn3)cccc21 | 19000 | – | – |
| Cc1nc2cnc(-c3cccc(C(F)(F)F)c3)cn2c1-c1ccc(O)cc1 | 1420 | < 615 | – |
| CC(C)c1cc(-c2cn3c(-c4ccc5[nH]ncc5c4F)c(C(F)(F)F)nc3cn2)ccn1 | 91.7 | 37 | CC50 [2]: 9530 nM |
| Oc1ccc(-c2cnc3cnc(-c4cnn(Cc5ccccc5)c4)cn23)cc1 | > 25000 | – | – |
| Cc1c(-c2c(C(F)(F)F)nc3cnc(-c4ccc(F)c(C(F)(F)F)c4)cn23)ccc2[nH]ncc12 | 760 | – | bioavailability [6, 15]: 65.2%; AUC(0-inf) [7]: 2000 ng·h/mL; clearance [8]: 4.3 mL/min/kg; Vd [9]: 7.87 L/kg; half-life [10]: 1420 min; concentration at 24 h [11]: 98.1 ng/mL; concentration at 4 h [3]: 250 ng/mL; Tmax [4]: 40 min |
| Cn1nc(C(F)(F)F)cc1-c1cn2c(-c3ccc(O)cc3)cnc2cn1 | > 25000 | – | – |
| CC(C)c1nc2cnc(-c3cccc(C(F)(F)F)c3)cn2c1-c1c(F)cc(O)cc1F | 93.7 | < 45.5 | remaining at 1.5 h, 1 µM [12]: 30.2%; solubility kinetic at 24 h [13]: 0.951 µM (≈ 0.412 µg/mL); CC50 [2]: 7500 nM |
| CC(C)c1cc(-c2cn3c(-c4c(F)cc(O)cc4F)c(C4CC4)nc3cn2)ccc1F | 5.19 | 4.48 | – |
| Cc1noc(C)c1-c1cn2c(-c3ccc(O)cc3)cnc2cn1 | > 25000 | – | bioavailability [6, 15]: 0.01%; AUC(0-inf) [7]: 61.2 ng·h/mL; clearance [8]: 140 mL/min/kg; Vd [9]: 0.493 L/kg; half-life [10]: 3.65 min; Tmax [4]: 0.6 min |
| NC(=O)c1cccc(-c2cn3c(-c4ccc(O)cc4)cnc3cn2)c1 | > 25000 | – | – |
| Oc1ccc(-c2cnc3cnc(-c4ccnc(C(F)(F)F)c4)cn23)cc1 | > 25000 | – | – |
| COc1c(O)cccc1-c1c(C(C)C)nc2cnc(-c3cccc(C(F)(F)F)c3)cn12 | 1320 | 1760 | – |
| NC(=O)Cc1cccc(-c2cn3c(-c4ccc(O)cc4)cnc3cn2)c1 | > 25000 | – | – |
| Cc1nc2cnc(-c3ccc(F)c(C(F)(F)C(F)(F)F)c3)cn2c1-c1c(F)cc(O)cc1F | 20.5 | 19.5 | remaining at 1.5 h, 1 µM [12]: 31.6%; solubility kinetic at 24 h [13]: 2.43 µM (≈ 1.15 µg/mL); CC50 [2]: 8800 nM |
| Fc1c(-c2c(C(F)(F)F)nc3cnc(-c4cccc(C(F)(F)F)c4)cn23)ccc2[nH]ncc12 | 41.5 | 25.2 | remaining at 1.5 h, 1 µM [12]: 69% |

| Compound | EC50 (Schistosoma mansoni [1]) [nM] | EC50 (Schistosoma mansoni [5]) [nM] | also measured |
| --- | --- | --- | --- |
| Cn1ncc2cccc(-c3cn4c(-c5ccc(O)cc5)cnc4cn3)c21 | > 25000 | – | – |
| Oc1ccc(-c2cnc3cnc(-c4cccc(C(F)(F)F)c4)cn23)c(Cl)c1 | 4260 | – | – |
| Oc1ccc(-c2cnc3cnc(-c4ccc5[nH]ncc5c4)cn23)cc1 | > 25000 | – | – |
| CC(C)c1nc2cnc(-c3cccc(Br)c3)cn2c1-c1ccc2[nH]ncc2c1F | 26.6 | 36 | – |
| Fc1ccc(-c2cn3c(-c4ccc5[nH]ncc5c4F)c(C(F)(F)F)nc3cn2)cc1C1CC1 | 19.3 | 12 | bioavailability [6, 15]: 135%; AUC(0-inf) [7]: 270 ng·h/mL; clearance [8]: 31.5 mL/min/kg; Vd [9]: 4.45 L/kg; half-life [10]: 169 min; concentration at 24 h [11]: 6.53 ng/mL; concentration at 4 h [3]: 131 ng/mL; Tmax [4]: 40.2 min; CC50 [2]: 10500 nM |
| Cn1nccc1-c1cn2c(-c3ccc(O)cc3)cnc2cn1 | > 25000 | – | – |
| Oc1ccc(-c2cnc3cnc(-c4cnc(-c5ccccc5)o4)cn23)cc1 | > 25000 | – | – |
| Oc1ccc(-c2cnc3cnc(-c4cnn(CC5CC5)c4)cn23)cc1 | > 25000 | – | – |
| Fc1ccc(-c2cn3c(-c4ccc5[nH]ncc5c4F)c(C(F)(F)F)nc3cn2)cc1Br | 34.4 | 47.9 | – |
| Oc1ccc(-c2cnc3cnc(-c4cccc(C(F)(F)F)c4F)cn23)cc1 | > 25000 | – | – |
| CC(C)c1cccc(-c2cn3c(-c4ccc5[nH]ncc5c4F)c(C(F)(F)F)nc3cn2)c1 | 5.18 | 5.3 | remaining at 1.5 h, 1 µM [12]: 16.7%; CC50 [2]: 12900 nM |
| Oc1ccc(-c2cnc3cnc(-c4ccc5cn[nH]c5c4)cn23)cc1 | 25000 | – | – |
| CC(C)c1nc2cnc(-c3ccc(F)c(C(F)(F)F)c3)cn2c1-c1c(F)ccc(O)c1F | 320 | 455 | – |
| COc1cc(O)ccc1-c1c(C(C)C)nc2cnc(-c3cccc(C(F)(F)F)c3)cn12 | 1050 | 918 | – |
| CC(C)Oc1cc(-c2cn3c(-c4ccc5[nH]ncc5c4F)c(C(F)(F)F)nc3cn2)ccc1F | – | – | bioavailability [6]: 152%; AUC(0-inf) [7]: 340 ng·h/mL; concentration at 4 h [3]: 185 ng/mL; Tmax [4]: 40.2 min; Lipophilicity [14]: 5.47 =; CC50 [2]: 9250 nM |
| COc1cc(-c2c(C)nc3cnc(-c4cccc(C(F)(F)F)c4)cn23)ccc1O | 1270 | < 640 | – |
| CC(C)c1cccc(-c2ccc3nnc(-c4ccc(O)cc4)n3c2)c1 | > 25000 | – | – |
| CC(C)c1nc2cnc(-c3ccc(F)c(C(F)(F)F)c3)cn2c1-c1ccc(O)cc1Cl | 127 | 102 | remaining at 1.5 h, 1 µM [12]: 20.3% |
| CC(C)Oc1cccc(-c2cn3c(-c4ccc(O)cc4)cnc3cn2)c1 | 5310 | 4430 | – |
| COc1ccc(-c2nnc3ccc(-c4cccc(C(C)C)c4)cn23)cc1O | 9740 | – | – |
| Oc1ccc(-c2cnc3cnc(C4=CCOCC4)cn23)cc1 | > 25000 | – | – |
| OCCc1cccc(-c2cn3c(-c4ccc(O)cc4)cnc3cn2)c1 | > 25000 | – | – |
| Fc1ccc(-c2cn3c(-c4ccc5[nH]ncc5c4F)c(C(F)(F)F)nc3cn2)cc1C1CCC1 | 59.1 | 45.8 | bioavailability [6, 15]: 121%; AUC(0-inf) [7]: 230 ng·h/mL; clearance [8]: 35.7 mL/min/kg; Vd [9]: 3.77 L/kg; half-life [10]: 132 min; concentration at 24 h [11]: 3.2 ng/mL; concentration at 4 h [3]: 123 ng/mL; Tmax [4]: 79.8 min; CC50 [2]: 6090 nM |
| C#CCOc1cc(-c2cn3c(-c4ccc5[nH]ncc5c4F)c(C(F)(F)F)nc3cn2)ccc1F | 21 | 10.4 | – |
| Oc1cc(F)c(-c2c(CC(F)(F)F)nc3cnc(-c4ccc(F)c(C(F)(F)F)c4)cn23)c(F)c1 | 139 | 79.3 | – |
| CC(C)c1nc2cnc(-c3ccc(F)c(C(F)(F)F)c3)cn2c1-c1ccc2[nH]cnc2c1F | 658 | 904 | – |
